Results published in ChEMBL document CHEMBL1157026, “Novel antileishmanial chalconoids: synthesis and biological activity of 1- or 3-(6-chloro-2H-chromen-3-yl)propen-1-ones” (Eur J Med Chem, 2010).

Legend:
Leishmania major = assay: Antileishmanial activity against Leishmania major MRHO/IR/75/ER promastigote infected in BALB/c mouse peritoneal macrophage after 24 hrs by MTT assay; type: functional, organism-based
Outline: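 L. major vaccine strain MRHO/IR/75/ER, maintained by passage in BALB/c mice, grown on blood agar at 25 °C. Log-phase promastigotes at 2 × 10⁶/mL were put in phenol red-free RPMI 1640 with 10% FCS, 2 mM glutamine, pH ~7.2 and antibiotics, with serial drug dilutions, for 24 h at 25 °C. MTT (0.5 mg/mL) was added for 4 h at 37 °C; pellets were dissolved in DMSO and read on a plate reader. IC50 was determined.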

[1] = Cytotoxicity against BALB/c mouse peritoneal macrophage after 24 hrs by MTT assay; type: cell-based; conditions: peritoneal macrophage cell
Outline: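 Mouse peritoneal macrophages were seeded at 2 × 10⁵ cells/well. After adherence, the medium was replaced with medium holding one concentration per compound. Plates were incubated 24 h at 37 °C in humidified 5% CO2. Controls got culture medium plus DMSO. Viability was read by MTT colorimetric assay.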

**Q.** For `COc1cc(C(=O)/C=C/C2=Cc3cc(Cl)ccc3OC2)cc(OC)c1OC`, which IC50 (Leishmania major) is on record?
**A.** Its IC50 is 2.06 µM.

**Q.** What about the Activity [1] of the same molecule?
**A.** Its Activity is “Non-toxic”.

**Q.** Which IC50 (Leishmania major) does the source give for `O=C(/C=C/c1ccccc1Br)C1=Cc2cc(Cl)ccc2OC1` here?
**A.** The IC50 was 1.33 µM.

**Q.** And the Activity [1]?
**A.** The Activity was “Non-toxic”.

**Q.** Which results are given for `Cc1ccc(/C=C/C(=O)C2=Cc3cc(Cl)ccc3OC2)cc1`?
**A.** IC50 (Leishmania major): 2.75 µM; Activity [1]: Non-toxic

**Q.** With `COc1ccc(OC)c(/C=C/C(=O)C2=Cc3cc(Cl)ccc3OC2)c1` as the molecule, how does the IC50 (Leishmania major) read?
**A.** Its IC50 is 3 µM.

**Q.** And the Activity [1]?
**A.** The Activity was “Non-toxic”.

**Q.** Which results are given for `COc1cccc(/C=C/C(=O)C2=Cc3cc(Cl)ccc3OC2)c1OC`?
**A.** IC50 (Leishmania major): 2.8 µM; Activity [1]: Non-toxic

**Q.** For `O=C(/C=C/C1=Cc2cc(Cl)ccc2OC1)c1ccccc1F`, which IC50 (Leishmania major) is on record?
**A.** The IC50 was 2.22 µM.

**Q.** What about the Activity [1] of the same molecule?
**A.** Its Activity is “Non-toxic”.

**Q.** For `O=C(/C=C/C1=Cc2cc(Cl)ccc2OC1)c1ccccc1Cl`, which IC50 (Leishmania major) is on record?
**A.** Its IC50 is 1.22 µM.

**Q.** What about the Activity [1] of the same molecule?
**A.** Its Activity is “Non-toxic”.

**Q.** For `O=C(/C=C/C1=Cc2cc(Cl)ccc2OC1)c1ccc(Cl)cc1Cl`, which IC50 (Leishmania major) is on record?
**A.** The IC50 was 1.91 µM.

**Q.** And the Activity [1]?
**A.** Its Activity is “Non-toxic”.

**Q.** For MEGLUMINE ANTIMONATE, which Activity [1] is on record?
**A.** Its Activity is 40%.
